Reference: ChEMBL document CHEMBL4049387, “Combination of l-Carnitine with Lipophilic Linkage-Donating Gemcitabine Derivatives as Intestinal Novel Organic Cation Transporter 2-Targeting Oral Prodrugs” (J Med Chem, 2017)
Activity calls are given as the source filed them. The calls are words filed in the database; no cut-off is given here.

Legend:
[1] = Half life in rat intestinal homogenates at 5 uM by HPLC method; type: ADME, tissue-based, Intestine
Outline: (§1)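 Compound at 5 µM final in rat plasma, 20% rat hepatic homogenate or 20% rat intestinal homogenate at 37 °C for 24 h. Homogenates made by homogenizing 0.3 g saline-washed tissue in 1 mL saline, spun 13,000 rpm 4 °C 5 min. Sampled at intervals, analysed by HPLC. t1/2 = 0.693/k.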

[2] = Oral bioavailability in Wistar rat at 50 mg/kg administered as single dose in presence of L-carnitine by UPLC-MS/MS method; type: ADME, organism-based; details: in vivo, with L-carnitine
Outline: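 Rats dosed orally with prodrug at a gemcitabine-equivalent dose of 50 mg/kg, co-administered with 40 mM L-carnitine. Serial blood at 5 min–24 h into THU-pretreated heparinized tubes. Plasma measured by UPLC-MS/MS. Absolute bioavailability calculated against iv gemcitabine at 7.5 mg/kg.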

[3] = molecular target: T1, Organic cation/carnitine transporter 2 (Homo sapiens, UniProt O76082); test: Ratio of drug transport assessed as OCTN2 transporter mediated drug uptake in human Caco2 cells at 1 to 800 uM in presence of Na+ to drug transport assessed as OCTN2 transporter mediated drug uptake in human Caco2 cells at 1 to 800 uM in presence of N-methyl-D-glucamine; type: ADME, cell-based; details: caco-2, 800 µM
T1 sequence (O76082 whole entry): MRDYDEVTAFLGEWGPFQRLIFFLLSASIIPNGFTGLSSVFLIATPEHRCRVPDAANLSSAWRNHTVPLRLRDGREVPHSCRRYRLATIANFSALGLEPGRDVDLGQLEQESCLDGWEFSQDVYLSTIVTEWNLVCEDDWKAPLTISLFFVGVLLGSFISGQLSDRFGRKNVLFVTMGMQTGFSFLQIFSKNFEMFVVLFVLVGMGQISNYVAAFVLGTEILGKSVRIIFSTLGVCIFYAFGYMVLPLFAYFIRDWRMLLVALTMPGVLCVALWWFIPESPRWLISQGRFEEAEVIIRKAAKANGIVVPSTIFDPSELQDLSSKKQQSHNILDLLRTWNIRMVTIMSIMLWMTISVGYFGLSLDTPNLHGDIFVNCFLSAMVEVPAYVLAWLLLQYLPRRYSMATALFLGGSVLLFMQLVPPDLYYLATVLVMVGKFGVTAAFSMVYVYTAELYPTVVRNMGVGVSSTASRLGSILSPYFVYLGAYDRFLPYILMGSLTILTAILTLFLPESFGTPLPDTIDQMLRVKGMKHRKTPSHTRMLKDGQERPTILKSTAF

[4] = Drug level in Wistar rat portal blood at 50 mg/kg administered as single dose at 2 hrs by UPLC-MS/MS method; type: ADME, organism-based; details: read-out: Drug uptake
Outline: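 Rats given single oral dose equivalent to 50 mg/kg gemcitabine. Portal vein and systemic plasma sampled at 2 h. Prodrug and gemcitabine measured by UPLC-MS/MS.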

[5] = Half life in rat plasma at 5 uM by HPLC method; type: ADME, cell-free; outline: as §1
[6] = Tmax in Wistar rat at 50 mg/kg, po administered as single dose by UPLC-MS/MS method; type: ADME, organism-based; details: in vivo
Outline: (§2)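 Wistar rats, six per group, single oral dose equivalent to 50 mg/kg gemcitabine; separate group given gemcitabine iv at 7.5 mg/kg. Oral sampling at 5, 10, 15, 30 min and 1, 2, 4, 6, 8, 12, 24 h; iv at 15, 30 min and 2, 4, 8, 12, 24 h. Blood into THU-pretreated heparinized tubes, centrifuged 3000 × g 15 min, plasma at -80 °C. Prodrug and gemcitabine quantified by UPLC-MS/MS. F = AUCpo×Div/AUCiv/Dpo×100%.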

[7] = molecular target: T1, Organic cation/carnitine transporter 2; test: Drug transport assessed as Vmax for OCTN2 transporter mediated drug uptake in human Caco2 cells after 10 mins by Eadie-Hofstee plot method; type: ADME, cell-based; details: caco-2, 10 min
[8] = Half life in rat hepatic homogenates at 5 uM by HPLC method; type: ADME, tissue-based, Liver; outline: as §1
[9] = molecular target: T2, Organic cation/carnitine transporter 2 (Rattus norvegicus, UniProt O70594); test: Ratio of drug transport assessed as OCTN2 transporter mediated effective permeability in rat jejunum at 76 uM in absence of L-carnitine to drug transport assessed as OCTN2 transporter mediated effective permeability in rat jejunum at 76 uM in presence of L-carnitine; type: ADME
T2 sequence (O70594 whole entry): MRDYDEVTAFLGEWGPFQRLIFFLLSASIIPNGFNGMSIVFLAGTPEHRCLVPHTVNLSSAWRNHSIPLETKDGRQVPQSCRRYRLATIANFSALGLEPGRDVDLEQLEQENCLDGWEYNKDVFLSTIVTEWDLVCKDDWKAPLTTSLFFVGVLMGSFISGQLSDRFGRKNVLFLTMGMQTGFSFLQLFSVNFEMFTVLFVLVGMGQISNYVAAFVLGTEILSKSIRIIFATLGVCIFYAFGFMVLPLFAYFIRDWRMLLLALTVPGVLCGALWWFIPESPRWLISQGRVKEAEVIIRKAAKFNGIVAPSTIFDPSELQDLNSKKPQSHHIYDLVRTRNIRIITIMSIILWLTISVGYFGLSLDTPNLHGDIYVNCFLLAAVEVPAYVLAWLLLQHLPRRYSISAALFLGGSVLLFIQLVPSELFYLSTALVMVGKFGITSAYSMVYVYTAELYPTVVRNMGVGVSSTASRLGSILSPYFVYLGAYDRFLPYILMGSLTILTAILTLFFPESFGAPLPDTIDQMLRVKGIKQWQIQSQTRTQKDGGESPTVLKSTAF

[10] = molecular target: T1, Organic cation/carnitine transporter 2; test: Ratio of drug transport assessed as OCTN2 transporter mediated drug uptake in human Caco2 cells at 100 uM in absence of L-carnitine to drug transport assessed as OCTN2 transporter mediated drug uptake in human Caco2 cells at 100 uM in presence of L-carnitine; type: ADME, cell-based; details: caco-2, 100 µM
BXPC-3 [11] = test: Cytotoxicity against human BxPC3 cells assessed as decrease in cell viability after 48 hrs by MTT assay; type: functional, cell-based
Outline: (§3)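 BxPC-3 and Caco-2 cells exposed to compounds for 48 h. Viability read by MTT assay kit. IC50 calculated from dose-response.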

[12] = molecular target: T1, Organic cation/carnitine transporter 2; test: Drug transport assessed as OCTN2 transporter mediated cell permeability in human Caco2 cells across apical to basolateral side at 25 uM after 15 to 120 mins by UPLC-MS/MS method relative to gemcitabine; type: ADME, cell-based; details: caco-2, 25 µM
Outline: (§4)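 Caco-2 cells seeded at 1.0×10^5 cells/well on 0.4 µm polycarbonate inserts, cultured 21 days in MEM; monolayers with TEER over 250 Ω·cm² used. Compound at 25 µM final in HBSS, added apically, with or without 100 µM L-carnitine, 37 °C. Basolateral samples taken at 15, 30, 45, 60, 90, 120 min. Analysed by UPLC-MS/MS to give Papp. Triplicate runs.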

[13] = molecular target: T2, Organic cation/carnitine transporter 2; test: Ratio of drug transport assessed as OCTN2 transporter mediated effective permeability in rat duodenum at 76 uM in absence of L-carnitine to drug transport assessed as OCTN2 transporter mediated effective permeability in rat duodenum at 76 uM in presence of L-carnitine; type: ADME
[14] = Stability of the compound in pH 6.8 phosphate buffer at 5 uM by HPLC method; type: physicochemical; details: pH 6.8, 5 µM
Outline: (§5)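 Compound dissolved at 5 µM in phosphate buffer (pH 1.2, 6.8 or 7.4), held at 37 °C for 24 h. Aliquots taken at intervals and analysed by HPLC. t1/2 = 0.693/k from linear regression of pseudo-first-order kinetics.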

Rattus norvegicus [15] = test: AUC (0 to 24 hrs) in Wistar rat at 50 mg/kg, po administered as single dose by UPLC-MS/MS method; type: ADME, organism-based; set-up: dose 50 mg/kg, time < 24 hr, route oral; details: in vivo; outline: as §2
[16] = Terminal half-life in Wistar rat at 50 mg/kg, po administered as single dose by UPLC-MS/MS method; type: ADME, organism-based; details: in vivo, read-out: beta t1/2 (converted); outline: as §2
OCTN2 = test: Ratio of drug transport in OCTN2 (unknown origin) expressing HEK293 cells assessed as transporter-mediated drug uptake at 25 uM to drug uptake in HEK293 cells at 25 uM; type: ADME, cell-based; details: human, HEK293 cells expressing OCTN2, against HEK293 cells
Outline: (§6)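 OCTN2-transfected HEK293 cells and mock HEK293 cells incubated with 25 µM compound at 37 °C for 15 min, then cellular uptake measured; n = 2.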

[17] = Half life in pH 7.4 phosphate buffer at 5 uM by HPLC method; type: physicochemical; outline: as §5
[18] = molecular target: T1, Organic cation/carnitine transporter 2; test: Ratio of drug transport assessed as OCTN2 transporter mediated cell permeability in human Caco2 cells at 25 uM in absence of L-carnitine to drug transport assessed as OCTN2 transporter mediated cell permeability in human Caco2 cells at 25 uM in presence of L-carnitine; type: ADME, cell-based; details: caco-2, 25 µM; outline: as §4
[19] = Half life in pH 1.2 phosphate buffer at 5 uM by HPLC method; type: physicochemical; outline: as §5
[20] = Oral bioavailability in Wistar rat at 50 mg/kg administered as single dose by UPLC-MS/MS method; type: ADME, organism-based; details: in vivo; outline: as §2
[21] = Drug uptake in HEK293 cells at 25 uM after 15 mins by UPLC-MS/MS method; type: ADME, cell-based; details: human, hek293, 0.25 h; outline: as §6
Rattus norvegicus [22] = test: AUC (0 to 24 hrs) in Wistar rat at 7.5 mg/kg, iv administered as single dose by UPLC-MS/MS method; type: ADME, organism-based; set-up: dose 7.5 mg/kg, time < 24 hr, route intravenous; details: in vivo; outline: as §2
[23] = Cmax in Wistar rat at 7.5 mg/kg, iv administered as single dose by UPLC-MS/MS method; type: ADME, organism-based; set-up: dose 7.5 mg/kg, route intravenous; details: in vivo; outline: as §2
[24] = Tmax in Wistar rat at 7.5 mg/kg, iv administered as single dose by UPLC-MS/MS method; type: ADME, organism-based; details: in vivo; outline: as §2
[25] = Terminal half-life in Wistar rat at 7.5 mg/kg, iv administered as single dose by UPLC-MS/MS method; type: ADME, organism-based; details: in vivo, read-out: beta t1/2 (converted); outline: as §2
[26] = Cmax in Wistar rat at 50 mg/kg, po administered as single dose by UPLC-MS/MS method; type: ADME, organism-based; set-up: dose 50 mg/kg, route oral; details: in vivo; outline: as §2
BXPC-3 [27] = test: Cytotoxicity against human BxPC3 cells assessed as decrease in cell viability at 0.1 to 200 uM after 48 hrs by MTT assay; type: functional, cell-based; outline: as §3
[28] = Half life in pH 6.8 phosphate buffer at 5 uM by HPLC method; type: physicochemical; outline: as §5

| SMILES | half-life at 5 µM [1] | concentration at 2 h [4] | half-life at 5 µM [5] | Tmax [6] | Vmax [7] | half-life at 5 µM [8] | Ratio [10] | Activity (BXPC-3 [11]) | fold change (FC) [12] | AUC (Rattus norvegicus [15]) | half-life [16] | half-life at 5 µM [17] | Ratio [18] | half-life at 5 µM [19] | bioavailability [20] | also measured |
| --- | --- | --- | --- | --- | --- | --- | --- | --- | --- | --- | --- | --- | --- | --- | --- | --- |
| C[N+](C)(C)CC(CC(=O)[O-])OC(=O)CCC(=O)Nc1ccn([C@@H]2O[C@H](CO)[C@@H](O)C2(F)F)c(=O)n1 (some centres not stated) | 50.9 h | 2460 ng/mL | 3.7 h | 1 h | 0.2013 nmol/mg | 15.5 h | 2.2 to 3.7 | Dose-dependent effect | 5 to 15 | 14900 ng·h/mL | 6.2 h | 28.4 h | 1.6 to 3.6 | 5.5 h | 12% | bioavailability [2]: 6%; Ratio [3]: 2 to 10; Ratio [9]: 25; Ratio [13]: 25; Stability [14]: Stable; uptake ratio at 25 µM (OCTN2): 3 to 8 |
| C[N+](C)(C)CC(CC(=O)[O-])OC(=O)CCCCCCC(=O)Nc1ccn([C@@H]2O[C@H](CO)[C@@H](O)C2(F)F)c(=O)n1 (some centres not stated) | – | – | – | 1.2 h | 0.4344 nmol/mg | – | 2.2 to 3.7 | Dose-dependent effect | 5 to 15 | 11100 ng·h/mL | 2.3 h | – | 1.6 to 3.6 | – | – | – |
| Nc1ccn([C@@H]2O[C@H](CO)[C@@H](O)C2(F)F)c(=O)n1 [GEMCITABINE] | – | 199 ng/mL | – | 1.7 h | – | – | – | – | – | 5620 ng·h/mL | 2.3 h | – | – | – | 3.2% | Drug uptake [21]: Not Active; AUC (Rattus norvegicus [22]): 26700 ng·h/mL; Cmax [23]: 7100 ng/mL; Tmax [24]: 0.5 h; half-life [25]: 4.4 h; Cmax [26]: 1320 ng/mL; Activity (BXPC-3 [27]): Active |
| C[N+](C)(C)CC(CC(=O)[O-])OC(=O)CCCCCCCCC(=O)Nc1ccn([C@@H]2O[C@H](CO)[C@@H](O)C2(F)F)c(=O)n1 (some centres not stated) | – | – | – | 1.8 h | 0.3884 nmol/mg | – | 2.2 to 3.7 | Dose-dependent effect | – | 15900 ng·h/mL | 5.4 h | – | 1.6 to 3.6 | – | – | – |
| CCCC(=O)Nc1ccn([C@@H]2O[C@H](CO)[C@@H](O)C2(F)F)c(=O)n1 | 116 h | – | 1.7 h | 1.9 h | – | 32.7 h | – | – | – | 9030 ng·h/mL | 4.3 h | 10.3 h | – | 1 h | – | half-life at 5 µM [28]: 45.9 h |
